Measured values from ChEMBL document CHEMBL3856278, “Antitumor Activity of Lankacidin Group Antibiotics Is Due to Microtubule Stabilization via a Paclitaxel-like Mechanism” (J Med Chem, 2016).
pEC50, pIC50, pKd: −log10 of the molar value. Activity calls are given as the source filed them. No cut-off for these calls is given here.

Experiments:
[1] = (§1) Binding affinity to free porcine brain tubulin dimers after 30 mins by fluorescence quenching assay; set-up: species or system Sus scrofa
How it was run: (§2)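 Free tubulin dimers (porcine brain tubulin, or recombinant human αI-βI) at 2 μM final in 10 mM sodium phosphate, 10 mM MgCl2, 1 mM GTP, 0.5% DMSO, 250 mM sucrose, pH 7.0. Held on ice 10 min, then ligand added at 5–100 μM final. Incubated 30 min at 25 °C, then rotated 1 h at room temperature. Tryptophan emission read at 310–400 nm with 295 nm excitation. Kd derived by Stern–Volmer fit.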

[2] = species on record: Sus scrofa; experiment: as §1; how it was run: as §2
[3] = target: Tubulin alpha-1A /beta chains (Homo sapiens) (UniProt Q71U36+P07437); experiment: (§3) Binding affinity to human recombinant tubulin alpha 1A/tubulin beta chain after 30 mins by fluorescence quenching assay; assay type: protein-complex assay; how it was run: as §2
[4] = target: Tubulin alpha-1A /beta chains (Homo sapiens, UniProt P07437+Q71U36); experiment: as §3; assay type: protein-complex assay; how it was run: as §2
[5] = test system: T47D; experiment: Destabilization of microtubule network in human T47D cells at 0.5 uM after 2 hrs by DAPI staining-based immunofluorescence assay; assay type: cell-based
How it was run: (§4)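 T47D cells seeded on coverslips and synchronized. Treated 2 h with drug (colchicine 0.5 μM, paclitaxel 100 nM, lankacidin C 1 mM) against a 1% DMSO control. Stained with anti-tubulin antibody and Alexa Fluor 488 secondary, DNA counterstained with DAPI. Imaged by epifluorescence microscopy with a 63× objective.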

[6] = species on record: Sus scrofa; experiment: Destabilization of rhodamine labeled porcine microtubule assessed as appearance of short strands microtubules at 10 uM after 5 mins by upright fluorescence microscopic analysis
[7] = test system: T47D; experiment: Stabilization of microtubule network in human T47D cells at 100 nM after 2 hrs by DAPI staining-based immunofluorescence assay; assay type: cell-based
How it was run: (§5)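 T47D cells in RPMI1640 with 2 mM L-glutamine, 10% FBS, 0.01 mg/mL insulin and 1 mM pyruvate were seeded on coverslips, synchronized, then given drug 2 h (1% DMSO solvent control). Anti-tubulin antibody with Alexa Fluor 488 secondary and 0.1 μg/mL DAPI for DNA; epifluorescence at 63×, interphase networks and mitotic spindles scored.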

[8] = test system: T47D; experiment: Stabilization of interphase microtubule network in human T47D cells assessed as disruption of mitotic spindles at 100 nM after 2 hrs by DAPI staining-based immunofluorescence assay; assay type: cell-based; how it was run: as §5
[9] = species on record: Sus scrofa; experiment: Induction of porcine tubulin polymerization assessed as bypass of nucleation phase at 10 uM measured every 94 secs
How it was run: (§6)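 Plate prewarmed to 37 °C; OD340 read at 37 °C every 94 s for 61 cycles with orbital shaking. Runs in triplicate, duplicate for mebendazole; the averaged curve gave phase lengths, Vmax and final polymer mass.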

[10] = species on record: Sus scrofa; experiment: Induction of porcine tubulin polymerization assessed as maximum growth rate at 10 uM measured every 94 secs (reference value: 13 milliOD/min)
How it was run: (§7)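 Assembly followed at 37 °C by OD340 every 94 s for 61 cycles. Averaged curves from three runs were analysed for nucleation, Vmax and final polymer mass.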

[11] = species on record: Sus scrofa; experiment: Induction of porcine tubulin polymerization assessed as increase in final polymer mass at 10 uM measured every 94 secs; how it was run: as §7
[12] = species on record: Sus scrofa; experiment: Stabilization of rhodamine labeled porcine microtubule assessed as appearance of long strands microtubules at 10 uM after 5 mins by upright fluorescence microscopic analysis
How it was run: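 Rhodamine-labeled tubulin mixed 1:4 with unlabeled tubulin to 5 mg/mL in G-PEM (12% glycerol, pH 7.0). Polymerized 20 min at 37 °C, then drug added to 10 μM and incubated 5 min more at 37 °C. Diluted to 1.3 mg/mL and imaged immediately by fluorescence microscopy with a 40× oil objective.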

[13] = Cytotoxicity against human HeLa cells assessed as decrease in cell viability after 48 hrs by CellTiter-Blue assay; assay type: functional, cell-based
How it was run: (§8)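 HeLa cells in DMEM with 10% FBS; T47D cells in RPMI1640 with 10% FBS, insulin and pyruvate. Cells seeded at 2000 per well 24 h before treatment. Triplicate wells given increasing drug concentrations in DMSO for 48, 72 or 96 h. Viability read by CellTiter-Blue fluorescence (560ex/590em) after 2–4 h with reagent. Run twice; mean and SEM reported.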

[14] = Cytotoxicity against human HeLa cells assessed as decrease in cell viability after 72 hrs by CellTiter-Blue assay; assay type: functional, cell-based; how it was run: as §8
[15] = Cytotoxicity against human HeLa cells assessed as decrease in cell viability after 96 hrs by CellTiter-Blue assay; assay type: functional, cell-based; how it was run: as §8
[16] = Cytotoxicity against human T47D cells assessed as decrease in cell viability after 48 hrs by CellTiter-Blue assay; assay type: functional, cell-based; how it was run: as §8
[17] = Cytotoxicity against human T47D cells assessed as decrease in cell viability after 96 hrs by CellTiter-Blue assay; assay type: functional, cell-based; how it was run: as §8
[18] = test system: T47D; experiment: Stabilization of interphase microtubule network in human T47D cells at 1 mM after 2 hrs by DAPI staining-based immunofluorescence assay; assay type: cell-based; how it was run: as §4
[19] = test system: T47D; experiment: Stabilization of interphase microtubule network in human T47D cells assessed as disruption of mitotic spindles at 1 mM after 2 hrs by DAPI staining-based immunofluorescence assay; assay type: cell-based; how it was run: as §4
[20] = species on record: Sus scrofa; experiment: Induction of porcine tubulin polymerization assessed as decrease in duration of nucleation phase at 10 uM measured every 94 secs; how it was run: as §7
[21] = species on record: Sus scrofa; experiment: Induction of porcine tubulin polymerization assessed as bypass of nucleation phase at 100 uM measured every 94 secs; how it was run: as §7
[22] = species on record: Sus scrofa; experiment: Induction of porcine tubulin polymerization assessed as maximum growth rate at 100 uM measured every 94 secs (reference value: 13 milliOD/min); how it was run: as §7
[23] = species on record: Sus scrofa; experiment: Induction of porcine tubulin polymerization assessed as doubling of final polymer mass at 100 uM measured every 94 secs; how it was run: as §7
[24] = Inhibition of flutax-2 binding to porcine microtubule assessed as flutax-2 EC50 at 128 uM after 1 hr by fluorescence assay (reference value: 248 +/- 50 nM); set-up: species or system Sus scrofa
[25] = Binding affinity to paclitaxel binding site of porcine microtubule after 1 hr by Michaelis-Menten plot analysis; set-up: species or system Sus scrofa; conditions: read-out: Kd(app)
[26] = species on record: Sus scrofa; experiment: Inhibition of porcine tubulin polymerization assessed as increase in duration of nucleation phase at 10 uM measured every 94 secs; how it was run: as §6
[27] = species on record: Sus scrofa; experiment: Inhibition of porcine tubulin polymerization assessed as maximum growth rate at 10 uM measured every 94 secs (reference value: 13 milliOD/min); how it was run: as §6
[28] = species on record: Sus scrofa; experiment: Inhibition of porcine tubulin polymerization assessed as decrease in final polymer mass at 10 uM measured every 94 secs; how it was run: as §6

Tubulin alpha-1A /beta chains, sequence (P07437 whole entry, looked up): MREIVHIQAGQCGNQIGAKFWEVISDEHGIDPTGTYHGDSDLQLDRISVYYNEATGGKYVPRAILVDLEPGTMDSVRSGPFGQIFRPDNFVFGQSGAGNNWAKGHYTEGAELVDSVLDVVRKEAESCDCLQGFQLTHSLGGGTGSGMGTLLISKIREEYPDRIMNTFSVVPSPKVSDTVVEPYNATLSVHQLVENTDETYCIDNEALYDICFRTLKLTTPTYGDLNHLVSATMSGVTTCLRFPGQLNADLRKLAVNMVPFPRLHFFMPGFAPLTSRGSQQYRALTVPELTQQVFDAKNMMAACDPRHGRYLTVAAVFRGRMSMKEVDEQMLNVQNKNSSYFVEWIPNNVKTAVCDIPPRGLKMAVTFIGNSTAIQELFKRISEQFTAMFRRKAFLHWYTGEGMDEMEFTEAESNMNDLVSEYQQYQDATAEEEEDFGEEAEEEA
Tubulin alpha-1A /beta chains, sequence (Q71U36 whole entry, looked up): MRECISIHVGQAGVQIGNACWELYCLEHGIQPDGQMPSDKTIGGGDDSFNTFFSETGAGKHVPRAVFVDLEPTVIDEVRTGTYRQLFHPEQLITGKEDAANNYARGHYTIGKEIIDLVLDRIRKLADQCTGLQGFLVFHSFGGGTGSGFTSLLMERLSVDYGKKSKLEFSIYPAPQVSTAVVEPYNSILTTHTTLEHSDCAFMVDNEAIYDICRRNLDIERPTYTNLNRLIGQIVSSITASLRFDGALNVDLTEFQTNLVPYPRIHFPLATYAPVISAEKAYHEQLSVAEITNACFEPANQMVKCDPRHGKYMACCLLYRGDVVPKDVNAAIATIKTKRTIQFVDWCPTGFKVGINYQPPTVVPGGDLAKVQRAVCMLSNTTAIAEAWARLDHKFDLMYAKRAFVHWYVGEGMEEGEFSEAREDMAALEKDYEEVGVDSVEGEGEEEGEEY
Tubulin alpha-1A /beta chains (Homo sapiens), sequence (P07437 whole entry, looked up): as the sequence (P07437 whole entry, looked up) above
Tubulin alpha-1A /beta chains (Homo sapiens), sequence (Q71U36 whole entry, looked up): as the sequence (Q71U36 whole entry, looked up) above

For CC(=O)O[C@@H]1/C=C/C(C)=C/C[C@H](O)/C=C/C(C)=C/[C@@H](NC(=O)C(C)O)[C@]2(C)C(=O)O[C@H](C1)[C@@H](C)C2=O (stereo not given in full), the pKd [1] was 2.96, the Activity [2] was “Dose-dependent effect” and the Activity [3] was “Dose-dependent effect”. The pKd [4] was 3.18.
In the case of COc1cc2c(c(OC)c1OC)-c1ccc(OC)c(=O)cc1[C@@H](NC(C)=O)CC2, the Activity [5] was “Active” and the Activity [6] was “Active”.
In the case of CC(=O)O[C@H]1C(=O)[C@@]2(C)[C@H]([C@H](OC(=O)c3ccccc3)[C@]3(O)C[C@H](OC(=O)[C@H](O)[C@@H](NC(=O)c4ccccc4)c4ccccc4)C(C)=C1C3(C)C)[C@]1(OC(C)=O)CO[C@@H]1C[C@@H]2O, the Activity [7] was “Active”, the Activity [8] was “Active” and the Activity [9] was “Active”. For the same compound, the Vmax (milli optical density/minute) [10] was 21, the Activity [11] was “Active” and the Activity [12] was “Active”.
In the case of CC(=O)C(=O)N[C@@H]1/C=C(\C)C=C[C@@H](O)C/C=C(C)/C=C/[C@@H](O)C[C@H]2OC(=O)[C@]1(C)C(=O)[C@@H]2C, the pIC50 [13] was 2.97, the pIC50 [14] was 3.49 and the pIC50 [15] was 3.65. The pIC50 [16] was 3.69, the pIC50 [17] was 4.95 and the Activity [18] was “Active”. The Activity [19] was “Active”, the Vmax (milli optical density/minute) [10] was 18 and the Activity [11] was “Active”. For the same compound, the Activity [20] was “Active”, the Activity [21] was “Active” and the Vmax (milli optical density/minute) [22] was 35. For the same compound, the Activity [23] was “Active”, the Activity [12] was “Active” and the pEC50 [24] was 6.04. For the same compound, the pKd [25] was 4.30, the pKd [1] was 3.26 and the Activity [2] was “Dose-dependent effect”. The Activity [3] was “Dose-dependent effect” and the pKd [4] was 2.97.
For COC(=O)Nc1nc2cc(C(=O)c3ccccc3)ccc2[nH]1, the inhibition [26] was “Active”, the Vmax (milli optical density/minute) [27] was 4 and the inhibition [28] was “Active”.
